# Calls of active or inactive are those of the source. The rule behind the calls is not given here.
# How the values were obtained:
# [1] = system: A549; assay: Induction of apoptosis in human A549 cells assessed as late apoptotic cell level at 3 uM incubated for 48 hrs by Annexin VFITC and propidium iodide staining based flow cytometry (reference value: 3.4%); format: functional
# How it was run: (§1)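 A549 cells seeded in RPMI 1640 and treated 48 h at 3, 6 or 12 µM. Cells then stained with Annexin V-FITC plus propidium iodide, 30 min at 4 °C in the dark, and analysed on a FACS Calibur flow cytometer.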
# [2] = system: A549; assay: Induction of apoptosis in human A549 cells assessed as late apoptotic cell level at 12 uM incubated for 48 hrs by Annexin VFITC and propidium iodide staining based flow cytometry (reference value: 3.4%); format: functional; how it was run: as §1
# [3] = biological target: Vascular endothelial growth factor receptor 2 (Homo sapiens, UniProt P35968); assay: Inhibition of VEGFR2 (unknown origin) incubated for 10 mins using FAM-labeled peptide and ATP by mobility shift assay
# [4] = system: A549; assay: Induction of apoptosis in human A549 cells assessed as early apoptotic cell level at 12 uM incubated for 48 hrs by Annexin VFITC and propidium iodide staining based flow cytometry (reference value: 0.64%); format: functional; how it was run: as §1
# [5] = system: MCF7; assay: Cytotoxicity against human MCF7 cells assessed as reduction in cell viability incubated for 72 hrs by MTT assay; format: functional, cell-based
# How it was run: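 Cells grown in MEM with 10% FBS; about 4×10^3 cells per well, pre-incubated 24 h at 37 °C in 5% CO2, then exposed to compound for 72 h. Seven concentrations, threefold serial dilution from 100 ug/mL initial. MTT at 5 µg/mL terminal concentration for 4 h; formazan dissolved in DMSO, absorbance read at 492 nm against 630 nm reference. IC50 is the average of two determinations.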
# [6] = system: A549; assay: Induction of apoptosis in human A549 cells assessed as viable cell level at 6 uM incubated for 48 hrs by Annexin VFITC and propidium iodide staining based flow cytometry (reference value: 93.27%); format: functional; how it was run: as §1
# [7] = system: A549; assay: Induction of morphological changes in human A549 cells assessed as induction of nucleus bright green staining at 1.85 uM incubated for 12 hrs by acridine orange dye based inverted microscopy and fluorescence microscopy; format: functional, cell-based
# How it was run: (§2)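 Untreated control included. A549 cells exposed 12 h at 1.85 μM, then single-stained with acridine orange. Nuclei and morphology examined by inverted and fluorescence microscopy.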
# [8] = biological target: Epidermal growth factor receptor (Homo sapiens, UniProt P00533); assay: Inhibition of EGFR (unknown origin) incubated for 10 mins using FAM-labeled peptide and ATP by mobility shift assay
# [9] = system: A549; assay: Induction of apoptosis in human A549 cells assessed as early apoptotic cell level at 6 uM incubated for 48 hrs by Annexin VFITC and propidium iodide staining based flow cytometry (reference value: 0.64%); format: functional; how it was run: as §1
# [10] = system: A549; assay: Induction of morphological changes in human A549 cells assessed as induction of chromatin condensation at 1.85 uM incubated for 12 hrs by acridine orange dye based inverted microscopy and fluorescence microscopy; format: functional, cell-based; how it was run: as §2
# Sequence of Epidermal growth factor receptor (P00533 whole entry): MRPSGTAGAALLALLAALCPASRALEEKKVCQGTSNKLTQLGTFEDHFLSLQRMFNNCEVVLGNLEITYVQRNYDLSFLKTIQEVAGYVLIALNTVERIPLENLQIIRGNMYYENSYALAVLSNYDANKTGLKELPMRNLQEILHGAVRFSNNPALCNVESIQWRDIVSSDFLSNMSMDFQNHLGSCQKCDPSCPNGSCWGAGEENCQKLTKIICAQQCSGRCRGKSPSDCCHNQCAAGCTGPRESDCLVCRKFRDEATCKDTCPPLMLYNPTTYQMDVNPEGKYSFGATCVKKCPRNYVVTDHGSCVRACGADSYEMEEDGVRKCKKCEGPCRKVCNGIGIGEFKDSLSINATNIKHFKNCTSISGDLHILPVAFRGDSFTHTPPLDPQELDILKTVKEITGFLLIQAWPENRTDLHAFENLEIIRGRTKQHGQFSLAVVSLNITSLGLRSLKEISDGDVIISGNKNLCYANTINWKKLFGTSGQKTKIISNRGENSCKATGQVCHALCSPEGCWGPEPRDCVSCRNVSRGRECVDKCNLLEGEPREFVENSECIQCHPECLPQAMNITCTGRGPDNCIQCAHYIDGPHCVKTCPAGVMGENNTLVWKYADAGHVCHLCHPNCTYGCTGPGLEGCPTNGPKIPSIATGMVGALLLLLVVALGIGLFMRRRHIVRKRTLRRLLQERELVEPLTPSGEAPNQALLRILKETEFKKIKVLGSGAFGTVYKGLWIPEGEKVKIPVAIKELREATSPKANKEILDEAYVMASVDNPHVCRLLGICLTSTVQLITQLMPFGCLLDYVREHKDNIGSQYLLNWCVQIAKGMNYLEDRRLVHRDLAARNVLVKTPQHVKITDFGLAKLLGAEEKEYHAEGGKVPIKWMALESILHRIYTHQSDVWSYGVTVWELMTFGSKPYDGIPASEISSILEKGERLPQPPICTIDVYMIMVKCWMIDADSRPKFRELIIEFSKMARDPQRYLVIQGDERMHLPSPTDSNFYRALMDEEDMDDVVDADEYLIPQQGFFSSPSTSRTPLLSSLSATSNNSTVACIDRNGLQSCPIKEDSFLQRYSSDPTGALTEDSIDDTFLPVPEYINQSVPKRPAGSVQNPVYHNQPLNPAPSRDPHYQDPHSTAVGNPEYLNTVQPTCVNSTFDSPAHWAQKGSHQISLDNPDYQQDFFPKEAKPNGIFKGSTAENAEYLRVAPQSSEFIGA
# Sequence of Vascular endothelial growth factor receptor 2 (P35968 whole entry): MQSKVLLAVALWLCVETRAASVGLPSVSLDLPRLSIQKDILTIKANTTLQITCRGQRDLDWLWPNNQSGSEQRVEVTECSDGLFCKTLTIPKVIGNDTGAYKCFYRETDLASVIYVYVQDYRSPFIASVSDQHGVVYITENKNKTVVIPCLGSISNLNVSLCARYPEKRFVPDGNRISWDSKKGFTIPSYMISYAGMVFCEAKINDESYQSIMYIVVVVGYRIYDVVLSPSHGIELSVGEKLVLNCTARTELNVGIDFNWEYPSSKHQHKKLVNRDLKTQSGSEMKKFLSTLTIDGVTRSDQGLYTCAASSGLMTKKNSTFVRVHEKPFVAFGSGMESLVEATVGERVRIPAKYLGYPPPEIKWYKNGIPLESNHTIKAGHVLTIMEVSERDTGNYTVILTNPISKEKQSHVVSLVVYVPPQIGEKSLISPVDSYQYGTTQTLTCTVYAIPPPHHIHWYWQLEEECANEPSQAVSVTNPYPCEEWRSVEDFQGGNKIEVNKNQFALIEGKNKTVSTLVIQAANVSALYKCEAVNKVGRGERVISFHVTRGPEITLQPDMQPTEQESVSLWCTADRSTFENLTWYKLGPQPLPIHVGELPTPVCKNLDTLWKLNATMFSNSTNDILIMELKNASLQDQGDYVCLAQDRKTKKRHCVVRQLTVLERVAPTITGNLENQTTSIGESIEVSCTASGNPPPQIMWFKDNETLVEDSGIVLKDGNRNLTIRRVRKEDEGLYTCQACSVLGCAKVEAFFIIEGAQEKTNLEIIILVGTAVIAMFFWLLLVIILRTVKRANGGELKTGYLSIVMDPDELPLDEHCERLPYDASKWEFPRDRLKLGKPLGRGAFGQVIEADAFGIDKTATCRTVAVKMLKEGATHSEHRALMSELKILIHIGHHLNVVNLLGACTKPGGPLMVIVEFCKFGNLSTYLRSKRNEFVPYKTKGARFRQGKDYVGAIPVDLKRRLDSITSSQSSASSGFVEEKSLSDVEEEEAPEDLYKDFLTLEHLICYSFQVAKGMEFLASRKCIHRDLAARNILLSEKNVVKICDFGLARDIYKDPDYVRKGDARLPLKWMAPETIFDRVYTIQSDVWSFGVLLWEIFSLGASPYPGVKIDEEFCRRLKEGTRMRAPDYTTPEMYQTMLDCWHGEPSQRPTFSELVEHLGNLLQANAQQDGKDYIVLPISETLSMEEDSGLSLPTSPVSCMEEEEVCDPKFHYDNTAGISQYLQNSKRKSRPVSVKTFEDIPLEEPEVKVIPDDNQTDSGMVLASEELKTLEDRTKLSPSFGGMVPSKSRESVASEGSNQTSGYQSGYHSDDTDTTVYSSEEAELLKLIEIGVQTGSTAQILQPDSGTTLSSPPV
structure (smiles),measurement,setting,value
CNC(=O)c1cc(Oc2ccc(C3=NNC(c4cccc(Br)c4)C3)cc2)ccn1 (stereo unspecified),Activity,[1],4.51%
same,Activity,[2],10.05%
same,IC50,[3],560 nM
same,Activity,[4],11.95%
same,Activity,[5],Dose-dependent effect
same,IC50,"[5]; MCF7, 72 h",1960 nM
same,Activity,[6],81.93%
same,Activity,[7],Active
same,IC50,[8],> 10000 nM
same,Activity,[9],7.72%
same,Activity,[10],Active

# Source: ChEMBL document CHEMBL4177575 (Bioorg Med Chem, 2017)
